Source: ChEMBL document CHEMBL4265954, “Discovery of potent liver-selective stearoyl-CoA desaturase-1 (SCD1) inhibitors, thiazole-4-acetic acid derivatives, for the treatment of diabetes, hepatic steatosis, and obesity” (Eur J Med Chem, 2018)
≈ marks a conversion by molar mass, not a printed value.

Tests used:
Stearoyl-CoA desaturase = target: T1, Stearoyl-CoA desaturase (Homo sapiens, UniProt O00767); assay: Inhibition of recombinant human SCD1 expressed in baculovirus expression system assessed as reduction in [3H]H2O production using stearoyl [9,10-3H]CoA as substrate in presence of NADH incubated for 30 mins by scintillation counting method
T1 sequence (O00767 whole entry): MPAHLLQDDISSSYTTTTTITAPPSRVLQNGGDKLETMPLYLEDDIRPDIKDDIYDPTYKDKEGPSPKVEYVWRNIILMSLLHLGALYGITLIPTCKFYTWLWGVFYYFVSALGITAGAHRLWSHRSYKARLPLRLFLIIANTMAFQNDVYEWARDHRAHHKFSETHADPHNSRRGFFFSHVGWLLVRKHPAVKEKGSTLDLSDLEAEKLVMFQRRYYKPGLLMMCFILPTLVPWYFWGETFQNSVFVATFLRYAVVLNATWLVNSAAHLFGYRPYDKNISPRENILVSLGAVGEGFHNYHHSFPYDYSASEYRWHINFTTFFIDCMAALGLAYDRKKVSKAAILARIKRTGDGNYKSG
How it was run: (§1)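 Desaturation of [9,10-3H]stearoyl-CoA measured as released [3H]H2O. Water was separated from charcoal-adsorbed substrate by filtration and counted by scintillation. Remaining activity = (compound − background)/(control − background). DMSO wells served as control and pre-stopped wells as background. IC50 was interpolated from the two points bracketing 50%.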

[1] = Solubility of the compound in PBS at pH 7.2; format: physicochemical
[2] = Apparent permeability of the compound in human Caco2 cells; format: ADME, cell-based; conditions: Caco-2
Mus musculus [3] = assay: Ex vivo inhibition of SCD1 in C57BL/6J mouse liver assessed as residual activity at 10 mg/kg, po treated for 24 hrs followed by incubation with [14C]stearoyl-CoA substrate for 10 mins by TLC assay relative to control; format: functional
How it was run: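 Male 6-week-old C57BL/6J mice dosed orally as a suspension in 0.5% methylcellulose. Liver or eyelid was taken 6 or 24 h later and homogenized in 100 mM Tris-HCl pH 7.4 with 0.25 M sucrose. S9 was obtained at 10,000 × g, 4 °C. S9 was incubated with [14C]stearoyl-CoA, NADH, MgCl2 and cytochrome b5 at room temperature, 10 min for liver and 30 min for eyelid. Lipids were saponified and run on AgNO3 TLC to quantify stearate and oleate. Result is % of vehicle control.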

Acyl-CoA desaturase 1 = target: T2, Acyl-CoA desaturase 1 (Rattus norvegicus, UniProt P07308); assay: Inhibition of rat liver microsome SCD assessed as reduction in [3H]H2O production using stearoyl [9,10-3H]CoA as substrate in presence of NADH incubated for 30 mins by scintillation counting method; format: microsomes; how it was run: as §1
T2 sequence (P07308 whole entry): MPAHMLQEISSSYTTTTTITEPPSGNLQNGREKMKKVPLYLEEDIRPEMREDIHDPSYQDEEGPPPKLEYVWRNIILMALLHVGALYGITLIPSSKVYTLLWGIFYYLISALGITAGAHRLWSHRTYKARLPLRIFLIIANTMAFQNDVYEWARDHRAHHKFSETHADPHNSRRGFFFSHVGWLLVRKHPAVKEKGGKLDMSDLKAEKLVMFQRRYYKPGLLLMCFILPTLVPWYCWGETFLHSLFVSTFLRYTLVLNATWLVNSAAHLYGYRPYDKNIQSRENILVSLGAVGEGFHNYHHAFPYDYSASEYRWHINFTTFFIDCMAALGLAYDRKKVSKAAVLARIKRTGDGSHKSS

hERG (KCNH2) = hERG (KCNH2) (Homo sapiens, UniProt Q12809); assay: Inhibition of human ERG at 10 uM relative to control
Cytochrome P450 3A4 = Cytochrome P450 3A4 (Homo sapiens, UniProt P08684); assay: Inhibition of CYP3A4 (unknown origin); format: ADME
Cytochrome P450 2C9 = Cytochrome P450 2C9 (Homo sapiens, UniProt P11712); assay: Inhibition of CYP2C9 (unknown origin); format: ADME
Cytochrome P450 2D6 = Cytochrome P450 2D6 (Homo sapiens, UniProt P10635); assay: Inhibition of CYP2D6 (unknown origin); format: ADME
[4] = Metabolic stability in human liver S9 fraction after 1 hr; format: ADME, subcellular; conditions: read-out: Stability
Mus musculus [5] = assay: Antiobesity activity in high fat diet fed C57BL/6J mouse assessed as reduction in diet-induced body weight gain administered orally as diet mixture for 43 days; format: functional, organism-based
How it was run: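 C57BL/6J mice, individually housed, fed HFD for one month, then given HFD admixed with drug (0.0040% for 3 mg/kg/day, 0.0133% for 10 mg/kg/day) for 43 days, from 10 to 16 weeks of age. Chow-fed normal group as control. Body weight measured every 3–4 days. Mean ± SD, n=5–8. Dunnett's test versus HFD control.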

Rattus norvegicus [6] = assay: Ex vivo inhibition of SCD1 in high sucrose diet Sprague-Dawley rat liver treated orally for 6 hrs followed by incubation with [14C]stearoyl-CoA substrate for 10 mins by TLC assay; format: functional, organism-based
How it was run: (§2)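 Sprague-Dawley rats on a high sucrose diet, given oral 1 or 10 mg/kg. Liver, epididymal adipose and eyelid were taken 6 h later and homogenized. S9 SCD activity was measured by [14C]stearoyl-CoA conversion to oleate and quantified by AgNO3 TLC imaging. Result is % remaining activity versus control, mean ± SD, n=3.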

Rattus norvegicus [7] = assay: Ex vivo inhibition of SCD1 in high sucrose diet Sprague-Dawley rat epididymal adipose tissue treated orally for 6 hrs followed by incubation with [14C]stearoyl-CoA substrate for 10 mins by TLC assay; format: organism-based; conditions: po; how it was run: as §2
[8] = Ratio of drug uptake in high sucrose diet Sprague-Dawley rat liver to eyelid at 10 mg/kg, po treated after 6 hrs; format: ADME, organism-based; conditions: in vivo
How it was run: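 Sprague-Dawley rats on a high sucrose diet, given a single oral 10 mg/kg dose. Plasma, liver and eyelid drug concentrations were measured 6 h later, n=3. Liver/eyelid ratio was taken from the tissue concentrations.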

Rattus norvegicus [9] = assay: Anti-hepatic steatosis activity in high sucrose very low fat diet fed Sprague-Dawley rat assessed as reduction in triglyceride level in liver administered orally once daily for 8 days and measured on day 8 post last dose; format: functional, organism-based
How it was run: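 SD rats kept on a high sucrose very low fat diet, dosed orally at 1 or 10 mg/kg once daily for 8 days. On day 8, liver slices were homogenized in methanol and extracted with methanol/chloroform. The supernatant was dried under N2 and redissolved in 2-propanol. Triglyceride was read on an automatic analyzer and expressed as mg/g tissue.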

Rattus norvegicus [10] = assay: Toxicity in Sprague-Dawley rat assessed as loss of fur at 1000 mg/kg, po once daily for 2 weeks measured from day 9 of administeration; format: organism-based; conditions: in vivo, 336 h
How it was run: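 Male Sprague Dawley rats, 6 weeks old (5 per group), were dosed orally once daily for 2 weeks at 100 or 1000 mg/kg as a suspension in 0.5% methylcellulose; controls received vehicle. Readouts: clinical observations, body weight, food consumption, ophthalmoscopy in week 2, and terminal necropsy, hematology, clinical chemistry, organ weights and histopathology. Plasma levels were measured 24 h post-dose on days 1, 5 and 10.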

[11] = AUC in Sprague-Dawley rat at 100 mg/kg, po; format: ADME, organism-based; conditions: in vivo
How it was run: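 Male 6-week-old SD rats, 5 per group, dosed orally once daily for 2 weeks as a suspension in 0.5% methylcellulose aqueous solution. Plasma drug levels taken 24 h after dosing on days 1, 5 and 10. Exposure figure is from this 2-week repeat-dose toxicity study.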

Chain of hERG (KCNH2) (Q12809 whole entry): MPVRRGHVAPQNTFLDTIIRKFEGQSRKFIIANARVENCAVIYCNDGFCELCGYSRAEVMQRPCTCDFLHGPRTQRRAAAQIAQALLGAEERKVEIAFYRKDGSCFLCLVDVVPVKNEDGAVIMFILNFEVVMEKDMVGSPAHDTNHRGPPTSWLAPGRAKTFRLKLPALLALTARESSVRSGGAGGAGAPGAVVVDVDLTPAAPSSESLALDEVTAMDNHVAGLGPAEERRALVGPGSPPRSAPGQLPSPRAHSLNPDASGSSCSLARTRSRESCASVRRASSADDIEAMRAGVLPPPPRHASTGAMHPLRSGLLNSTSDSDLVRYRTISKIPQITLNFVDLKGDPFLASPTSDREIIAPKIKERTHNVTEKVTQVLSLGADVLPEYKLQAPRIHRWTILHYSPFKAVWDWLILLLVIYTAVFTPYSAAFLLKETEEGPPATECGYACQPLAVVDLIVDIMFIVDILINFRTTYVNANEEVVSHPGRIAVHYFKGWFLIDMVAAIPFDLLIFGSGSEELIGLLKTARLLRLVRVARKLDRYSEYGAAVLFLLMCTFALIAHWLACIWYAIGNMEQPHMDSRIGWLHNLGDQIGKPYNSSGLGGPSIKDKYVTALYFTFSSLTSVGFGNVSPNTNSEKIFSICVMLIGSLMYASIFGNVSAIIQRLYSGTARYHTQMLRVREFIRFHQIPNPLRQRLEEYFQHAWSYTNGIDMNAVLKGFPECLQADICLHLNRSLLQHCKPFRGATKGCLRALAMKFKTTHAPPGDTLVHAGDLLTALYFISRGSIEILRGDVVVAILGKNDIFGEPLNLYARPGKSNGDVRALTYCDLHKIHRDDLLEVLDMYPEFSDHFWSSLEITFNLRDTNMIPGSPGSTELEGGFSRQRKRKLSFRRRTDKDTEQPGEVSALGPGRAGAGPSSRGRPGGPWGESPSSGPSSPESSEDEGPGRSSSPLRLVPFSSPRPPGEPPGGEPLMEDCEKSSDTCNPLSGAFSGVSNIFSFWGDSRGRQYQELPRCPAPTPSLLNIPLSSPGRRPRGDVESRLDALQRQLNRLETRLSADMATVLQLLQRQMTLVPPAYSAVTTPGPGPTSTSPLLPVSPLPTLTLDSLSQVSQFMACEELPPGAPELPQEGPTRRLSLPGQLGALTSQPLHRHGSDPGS
Chain of Cytochrome P450 2D6 (P10635 whole entry): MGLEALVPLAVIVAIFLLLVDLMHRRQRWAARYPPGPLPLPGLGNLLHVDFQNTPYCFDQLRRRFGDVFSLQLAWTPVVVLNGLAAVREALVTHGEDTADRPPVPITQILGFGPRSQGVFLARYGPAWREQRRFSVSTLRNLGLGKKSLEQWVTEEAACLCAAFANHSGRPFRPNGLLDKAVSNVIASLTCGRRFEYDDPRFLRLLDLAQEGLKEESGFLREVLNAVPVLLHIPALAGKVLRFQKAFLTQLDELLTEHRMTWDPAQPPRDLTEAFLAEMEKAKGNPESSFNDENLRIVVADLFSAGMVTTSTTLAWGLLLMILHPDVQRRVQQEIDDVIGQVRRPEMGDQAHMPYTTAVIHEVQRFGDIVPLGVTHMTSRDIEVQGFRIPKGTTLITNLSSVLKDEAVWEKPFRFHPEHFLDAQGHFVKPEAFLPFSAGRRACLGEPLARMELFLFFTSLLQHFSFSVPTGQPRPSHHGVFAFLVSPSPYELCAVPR
Chain of Cytochrome P450 3A4 (P08684 whole entry): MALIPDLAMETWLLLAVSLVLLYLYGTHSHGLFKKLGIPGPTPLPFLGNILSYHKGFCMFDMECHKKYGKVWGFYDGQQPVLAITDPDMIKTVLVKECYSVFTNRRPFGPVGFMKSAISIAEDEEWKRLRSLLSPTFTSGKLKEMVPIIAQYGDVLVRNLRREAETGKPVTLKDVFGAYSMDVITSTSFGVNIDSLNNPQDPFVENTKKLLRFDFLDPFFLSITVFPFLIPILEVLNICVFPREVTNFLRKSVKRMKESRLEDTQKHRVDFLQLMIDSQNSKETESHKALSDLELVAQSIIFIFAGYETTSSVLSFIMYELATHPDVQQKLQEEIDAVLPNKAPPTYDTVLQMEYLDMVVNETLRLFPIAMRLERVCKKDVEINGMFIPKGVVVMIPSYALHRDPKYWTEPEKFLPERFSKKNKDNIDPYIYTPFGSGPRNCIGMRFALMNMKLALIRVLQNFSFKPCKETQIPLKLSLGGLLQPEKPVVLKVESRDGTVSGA
Chain of Cytochrome P450 2C9 (P11712 whole entry): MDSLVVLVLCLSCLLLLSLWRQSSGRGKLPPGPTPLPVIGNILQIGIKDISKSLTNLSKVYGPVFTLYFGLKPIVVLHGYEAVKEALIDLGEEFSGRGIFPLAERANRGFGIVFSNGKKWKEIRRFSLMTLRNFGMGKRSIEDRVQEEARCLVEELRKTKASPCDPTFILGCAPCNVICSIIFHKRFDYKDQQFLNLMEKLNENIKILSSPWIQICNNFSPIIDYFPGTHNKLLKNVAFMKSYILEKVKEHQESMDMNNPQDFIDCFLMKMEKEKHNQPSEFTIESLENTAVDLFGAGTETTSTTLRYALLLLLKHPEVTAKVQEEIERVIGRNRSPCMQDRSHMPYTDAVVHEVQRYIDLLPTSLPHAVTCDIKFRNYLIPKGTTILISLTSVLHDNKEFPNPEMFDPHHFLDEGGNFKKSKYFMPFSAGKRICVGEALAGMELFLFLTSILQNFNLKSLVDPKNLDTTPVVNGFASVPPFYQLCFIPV

IC50 (Stearoyl-CoA desaturase): 8.8 nM | solubility [1]: 82 µM (≈ 35.2 µg/mL) | Papp [2]: 43.6 ×10⁻⁶ cm/s | IC50 (Acyl-CoA desaturase 1): 6.5 nM | IC50 (Cytochrome P450 3A4): > 50000 nM | IC50 (Cytochrome P450 2C9): > 50000 nM | IC50 (Cytochrome P450 2D6): > 50000 nM | remaining at 1 h [4]: 91% | inhibition (INH) (Rattus norvegicus [7]): Dose-dependent effect | Ratio [8]: 6.3 | AUC [11]: 179 µM·h
Structure (SMILES): CCCCc1ccccc1NCc1ccc(C(=O)Nc2nc(CC(=O)O)cs2)s1
Activity (Mus musculus [3]): 11% | inhibition at 10 µM (hERG (KCNH2)): 14.7% | Activity (Mus musculus [5]): Dose-dependent effect | inhibition (Rattus norvegicus [6]): Dose-dependent effect | Activity (Rattus norvegicus [9]): Dose-dependent effect | Activity (Rattus norvegicus [10]): Toxic
